Reference: ChEMBL document CHEMBL4706487, “Antitumor agents 7. Synthesis, antiproliferative activity and molecular modeling of new l-lysine-conjugated pyridophenoxazinones as potent DNA-binding ligands and topoisomerase IIα inhibitors” (Eur J Med Chem, 2020)
pIC50: −log10 of the molar value. Active and inactive are the calls of the source. No cut-off for these calls is given here. Starred links: 1 amine or outer side, 2 acyl side, 3 side chain; linkers in the order of their positions; H or OH if unused. Positions of bridges follow the written chain, without caps; N, C: chain ends. Non-standard residues stand in square brackets, D forms with d. Residues, ends and D or L forms follow the SMILES beside them. Chains are numbered I, II in the order given. Actinocin(1to9) = Cc1c2oc3c(C)ccc(C(=O)[*:2])c3nc-2c(C(=O)[*:1])c(N)c1=O; NMeV = CN[C@H](C(=O)O)C(C)C; Sar = CNCC(=O)O

How the values were obtained:
[1] = test system: G-361; assay: Antiproliferative activity against human G-361 cells assessed as cell viability measured after 4 days by MTT assay; type: functional, cell-based; settings: G-361, 96 h
In short: (§1)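 Leukemia/lymphoma cells (RPMI 1640, 10% FCS) resuspended at 1 × 10⁵ cells/mL with serial drug dilutions and read by MTT after 96 h at 37 °C. Solid-tumor cells (own media, 10% FCS) were seeded at 5 × 10⁴ cells/mL, allowed 16 h to adhere, then dosed and read by MTT 4 days later. IC50 was derived by linear regression of growth as % of untreated controls.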

[2] = test system: CCRF-CEM; assay: Antiproliferative activity against human CCRF-CEM cells assessed as cell viability measured after 4 days by MTT assay; type: functional, cell-based; settings: 96 h; in short: as §1
[3] = test system: CCRF-SB; assay: Antiproliferative activity against human CCRF-SB cells assessed as cell viability measured after 4 days by MTT assay; type: functional, cell-based; settings: 96 h; in short: as §1
[4] = test system: MT4; assay: Antiproliferative activity against human MT-4 cells assessed as cell viability measured after 4 days by MTT assay; type: functional, cell-based; settings: MT4, 96 h; in short: as §1
[5] = test system: HT-29; assay: Antiproliferative activity against human HT-29 cells assessed as cell viability measured after 4 days by MTT assay; type: functional, cell-based; settings: HT-29, 96 h; in short: as §1
[6] = test system: MCF7; assay: Antiproliferative activity against human MCF7 cells assessed as cell viability measured after 4 days by MTT assay; type: functional, cell-based; settings: MCF7, 96 h; in short: as §1
[7] = test system: HeLa; assay: Antiproliferative activity against human HeLa cells assessed as cell viability measured after 4 days by MTT assay; type: functional, cell-based; settings: 96 h
In short: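 Solid-tumor cells (own media, 10% FCS) were seeded at 5 × 10⁴ cells/mL, allowed 16 h to adhere, then dosed and read by MTT 4 days later. IC50 was derived by linear regression of growth as % of untreated controls.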

[8] = test system: ACHN; assay: Antiproliferative activity against human ACHN cells assessed as cell viability measured after 4 days by MTT assay; type: functional, cell-based; settings: 96 h; in short: as §1
[9] = test system: SK-MEL-28; assay: Antiproliferative activity against human SKMEL-28 cells assessed as cell viability measured after 4 days by MTT assay; type: functional, cell-based; settings: SK-MEL-28, 96 h; in short: as §1
[10] = test system: Calf thymus DNA; assay: Binding affinity to calf thymus DNA assessed as lamda max by UV-vis spectroscopy; type: nucleic-acid assay; settings: Bos taurus
In short: (§2)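 ctDNA held at 0.2 mM in phosphate buffer pH 7 and titrated with drug from […]. UV-vis spectra recorded in a 1 cm quartz cuvette. Binding constant was taken by the mole-ratio method from optical density changes at 260 nm, using a double reciprocal plot.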

[11] = test system: Calf thymus DNA; assay: Binding affinity to calf thymus DNA assessed as isosbestic point by UV-vis spectroscopy; type: nucleic-acid assay; settings: Bos taurus; in short: as §2
[12] = test system: Calf thymus DNA; assay: Binding affinity to calf thymus DNA assessed as red shift by UV-vis spectroscopy; type: nucleic-acid assay; design: unit not given here; settings: Bos taurus; in short: as §2
[13] = test system: DNA; assay: Binding affinity at Escherichia coli pBR322 DNA assessed as unwinding of supercoiled DNA at 10 uM incubated for 10 mins in presence of human topoisomerase 1 by agarose gel based electrophoresis; type: nucleic-acid assay
In short: (§3)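 Intercalation assay with relaxed pBR322 (300 ng) and 2 units human Topo I in 50 mM Tris-HCl pH 7.5, 2.5 mM MgCl₂, 0.5 mM DTT and 50 µg/mL BSA, run 10 min at 37 °C. Stopped by phenol/chloroform/isoamyl alcohol extraction. Products run on 1.2% agarose in TAE, 2 V/cm for 15 h, then EtBr-stained. EtBr served as control; three independent experiments.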

[14] = test system: DNA; assay: Binding affinity at Escherichia coli pBR322 DNA assessed as unwinding of supercoiled DNA at 0.1 uM incubated for 10 mins in presence of human topoisomerase 1 by agarose gel based electrophoresis; type: nucleic-acid assay; in short: as §3
[15] = molecular target: DNA topoisomerase 2-alpha (Homo sapiens) (UniProt P11388); assay: Inhibition of human topoisomerase 2alpha mediated pBR322 DNA relaxation at 1 uM by agarose gel electrophoresis relative to control
DNA topoisomerase 2-alpha (Homo sapiens), sequence (P11388 whole entry): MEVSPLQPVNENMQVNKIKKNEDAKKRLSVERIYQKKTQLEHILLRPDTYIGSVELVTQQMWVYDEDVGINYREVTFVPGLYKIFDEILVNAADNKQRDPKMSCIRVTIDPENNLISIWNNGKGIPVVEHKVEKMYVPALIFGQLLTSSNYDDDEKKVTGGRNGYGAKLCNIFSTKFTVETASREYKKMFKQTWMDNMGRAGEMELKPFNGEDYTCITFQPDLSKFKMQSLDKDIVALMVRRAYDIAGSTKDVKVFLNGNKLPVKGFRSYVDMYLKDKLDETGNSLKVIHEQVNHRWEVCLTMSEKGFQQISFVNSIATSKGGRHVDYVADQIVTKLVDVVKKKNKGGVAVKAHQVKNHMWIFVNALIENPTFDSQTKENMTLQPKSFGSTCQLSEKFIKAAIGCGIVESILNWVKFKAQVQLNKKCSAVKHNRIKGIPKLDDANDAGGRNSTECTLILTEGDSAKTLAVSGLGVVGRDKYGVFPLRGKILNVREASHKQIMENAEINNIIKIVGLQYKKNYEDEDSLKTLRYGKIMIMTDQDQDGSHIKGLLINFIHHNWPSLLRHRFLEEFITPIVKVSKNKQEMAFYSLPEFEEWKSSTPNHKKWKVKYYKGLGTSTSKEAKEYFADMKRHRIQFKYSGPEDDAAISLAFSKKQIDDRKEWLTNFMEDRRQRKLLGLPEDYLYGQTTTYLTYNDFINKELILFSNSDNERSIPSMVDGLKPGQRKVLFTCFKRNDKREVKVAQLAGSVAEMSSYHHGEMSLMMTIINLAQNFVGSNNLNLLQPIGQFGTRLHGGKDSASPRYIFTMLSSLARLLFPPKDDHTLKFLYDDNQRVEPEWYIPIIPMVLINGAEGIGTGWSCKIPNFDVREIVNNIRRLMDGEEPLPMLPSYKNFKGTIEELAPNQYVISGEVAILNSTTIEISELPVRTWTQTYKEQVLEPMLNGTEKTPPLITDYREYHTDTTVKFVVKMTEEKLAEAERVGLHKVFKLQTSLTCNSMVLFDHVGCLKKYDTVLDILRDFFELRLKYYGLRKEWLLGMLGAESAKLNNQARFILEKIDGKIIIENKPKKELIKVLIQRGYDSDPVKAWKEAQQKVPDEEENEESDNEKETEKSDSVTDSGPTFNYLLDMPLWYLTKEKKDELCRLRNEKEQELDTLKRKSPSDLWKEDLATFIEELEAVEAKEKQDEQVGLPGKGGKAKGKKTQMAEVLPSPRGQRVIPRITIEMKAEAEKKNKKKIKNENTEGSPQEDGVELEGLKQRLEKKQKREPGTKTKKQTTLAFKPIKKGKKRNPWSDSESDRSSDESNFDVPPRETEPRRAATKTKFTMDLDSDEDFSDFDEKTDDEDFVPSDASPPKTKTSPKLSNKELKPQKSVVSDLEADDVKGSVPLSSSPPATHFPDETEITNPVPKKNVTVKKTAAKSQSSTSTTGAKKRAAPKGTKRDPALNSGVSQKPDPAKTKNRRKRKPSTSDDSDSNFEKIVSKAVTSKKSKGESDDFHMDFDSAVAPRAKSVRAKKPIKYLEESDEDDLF

[16] = molecular target: DNA topoisomerase 2-alpha (Homo sapiens) (UniProt P11388); assay: Inhibition of human topoisomerase 2alpha mediated pBR322 DNA relaxation at 2 uM by agarose gel electrophoresis relative to control
[17] = molecular target: DNA topoisomerase 2-alpha (Homo sapiens) (UniProt P11388); assay: Poison activity at human topo2alpha assessed as induction of accumulation of topo-2/DNA cleavage complex formation at 1 to 5 uM using […] plasmid incubated for 10 mins by agarose gel electrophoresis; settings: dose 1-5 µM
In short: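 Supercoiled pBR322 incubated with purified Topo IIα and drug for 10 min at 30 °C. Stopped with 0.35% SDS plus 0.3 mg/mL proteinase K (final), then 1 h at 56 °C. Products run on 1.2% agarose gels containing EtBr. Linear DNA quantified by gel densitometry; averages of three independent experiments.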

[18] = test system: Calf thymus DNA; assay: Binding affinity to calf thymus DNA assessed as hypochromism by UV-vis spectroscopy; settings: Bos taurus
[19] = test system: MCF7; assay: Induction of DNA damage in human MCF7 cells assessed as increase in gammaH2AX foci at 5 to 10 uM measured after 0.5 to 3 hrs by Western blot analysis; type: functional, cell-based; settings: dose 5-10 µM, time 0.5-3 hrs
In short: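 MCF-7 cells were treated for 0.5, 1 and 3 h, washed with ice-cold PBS and lysed in RIPA buffer containing PMSF and protease inhibitors. Lysates run on SDS-PAGE, blotted to PVDF and probed for H2AX, with β-actin as loading control. Detection by HRP secondary antibody and enhanced chemiluminescence.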

[20] = molecular target: DNA topoisomerase 2-alpha (Homo sapiens) (UniProt P11388); assay: Inhibition of human topoisomerase 2alpha mediated pBR322 DNA relaxation at 0.7 uM by agarose gel electrophoresis relative to control
[21] = molecular target: DNA topoisomerase 2-alpha (Homo sapiens) (UniProt P11388); assay: Inhibition of human topoisomerase 2alpha mediated pBR322 DNA relaxation at 1.5 uM by agarose gel electrophoresis relative to control
[22] = molecular target: DNA topoisomerase 2-beta (Homo sapiens) (UniProt Q02880); assay: Poison activity at topo2beta (unknown origin) assessed as induction of accumulation of topo-2/DNA cleavage complex formation by agarose gel electrophoresis
DNA topoisomerase 2-beta (Homo sapiens), sequence (Q02880 whole entry): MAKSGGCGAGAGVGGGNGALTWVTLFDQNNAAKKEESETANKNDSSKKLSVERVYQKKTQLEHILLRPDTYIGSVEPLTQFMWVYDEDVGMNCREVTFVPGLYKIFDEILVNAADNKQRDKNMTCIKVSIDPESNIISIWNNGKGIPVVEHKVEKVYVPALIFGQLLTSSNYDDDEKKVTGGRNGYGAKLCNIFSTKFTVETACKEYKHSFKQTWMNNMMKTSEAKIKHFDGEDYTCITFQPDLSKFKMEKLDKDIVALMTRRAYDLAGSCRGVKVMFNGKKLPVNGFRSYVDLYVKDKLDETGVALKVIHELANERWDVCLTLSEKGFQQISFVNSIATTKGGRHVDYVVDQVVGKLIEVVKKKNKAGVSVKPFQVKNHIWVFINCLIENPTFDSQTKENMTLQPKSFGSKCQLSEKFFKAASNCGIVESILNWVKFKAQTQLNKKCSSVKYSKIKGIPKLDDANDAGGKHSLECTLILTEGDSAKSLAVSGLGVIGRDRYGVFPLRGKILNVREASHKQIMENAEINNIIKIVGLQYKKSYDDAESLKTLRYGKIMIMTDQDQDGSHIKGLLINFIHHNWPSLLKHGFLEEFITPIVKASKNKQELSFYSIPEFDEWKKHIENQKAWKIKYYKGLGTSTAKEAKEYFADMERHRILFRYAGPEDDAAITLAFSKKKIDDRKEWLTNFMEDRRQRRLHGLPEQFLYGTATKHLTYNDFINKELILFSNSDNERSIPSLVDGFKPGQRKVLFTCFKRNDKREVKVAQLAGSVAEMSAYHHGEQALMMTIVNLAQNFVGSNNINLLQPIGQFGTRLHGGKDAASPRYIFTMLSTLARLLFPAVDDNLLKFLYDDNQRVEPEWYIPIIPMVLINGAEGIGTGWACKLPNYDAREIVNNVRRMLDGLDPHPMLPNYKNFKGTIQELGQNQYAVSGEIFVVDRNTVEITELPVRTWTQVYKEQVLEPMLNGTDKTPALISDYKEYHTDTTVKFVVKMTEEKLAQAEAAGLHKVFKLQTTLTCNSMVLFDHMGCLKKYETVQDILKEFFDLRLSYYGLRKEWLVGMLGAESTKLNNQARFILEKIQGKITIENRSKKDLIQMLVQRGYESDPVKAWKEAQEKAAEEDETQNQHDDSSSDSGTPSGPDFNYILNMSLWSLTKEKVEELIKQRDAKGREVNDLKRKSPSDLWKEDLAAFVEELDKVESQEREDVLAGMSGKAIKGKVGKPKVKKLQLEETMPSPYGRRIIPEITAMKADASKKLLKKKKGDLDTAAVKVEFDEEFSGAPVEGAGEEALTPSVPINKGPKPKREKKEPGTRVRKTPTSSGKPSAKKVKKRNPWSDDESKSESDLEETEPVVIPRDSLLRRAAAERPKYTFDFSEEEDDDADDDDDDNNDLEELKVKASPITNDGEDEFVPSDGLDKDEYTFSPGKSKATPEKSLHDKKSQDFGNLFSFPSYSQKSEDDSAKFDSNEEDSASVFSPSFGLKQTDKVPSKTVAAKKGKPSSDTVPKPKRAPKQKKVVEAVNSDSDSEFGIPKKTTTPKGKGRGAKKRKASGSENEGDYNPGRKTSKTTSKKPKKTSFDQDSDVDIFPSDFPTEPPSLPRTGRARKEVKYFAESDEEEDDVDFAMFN

[23] = test system: MCF7; assay: Induction of DNA damage in human MCF7 cells assessed as increase tail length at 1 to 10 uM after 24 hrs by comet assay; type: functional, cell-based; settings: dose 1-10 µM
In short: (§4)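 About 1 × 10⁵ MCF-7 cells seeded; after 24 h, drug added for 24 h, with 10 µM VP-16 as positive control. Alkaline comet assay: lysis 1 h at 4 °C at pH 10, unwinding at pH 13, then electrophoresis at 30 V for 15 min. Slides neutralized, PI-stained and imaged by fluorescence microscopy at 10×. Tail lengths were taken from randomly selected cells.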

[24] = test system: MCF7; assay: Induction of DNA damage in human MCF7 cells assessed as increase tail length at 10 uM after 24 hrs by comet assay (reference value: 8%); type: functional; in short: as §4
[25] = test system: MCF7; assay: Induction of cell cycle arrest in human MCF7 cells assessed as accumulation of cells at G0/G1 phase at 0.1 uM after 12 hrs by flow cytometry (reference value: 51.7%); type: functional
In short: (§5)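 MCF-7 cells exposed continuously to vehicle or 0.1 µM drug for 12, 24 and 48 h. Cell cycle distribution was assessed by flow cytometry.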

[26] = test system: MCF7; assay: Induction of cell cycle arrest in human MCF7 cells assessed as accumulation of cells at S phase at 0.1 uM after 12 hrs by flow cytometry (reference value: 31.3%); type: functional; in short: as §5
[27] = test system: MCF7; assay: Induction of cell cycle arrest in human MCF7 cells assessed as accumulation of cells at G2/M phase at 0.1 uM after 12 hrs by flow cytometry (reference value: 17%); type: functional; in short: as §5
[28] = test system: MCF7; assay: Induction of cell cycle arrest in human MCF7 cells assessed as accumulation of cells at G0/G1 phase at 0.1 uM after 24 hrs by flow cytometry (reference value: 51.7%); type: functional; in short: as §5
[29] = test system: MCF7; assay: Induction of cell cycle arrest in human MCF7 cells assessed as accumulation of cells at S phase at 0.1 uM after 24 hrs by flow cytometry (reference value: 31.3%); type: functional; in short: as §5
[30] = test system: MCF7; assay: Induction of cell cycle arrest in human MCF7 cells assessed as accumulation of cells at G2/M phase at 0.1 uM after 24 hrs by flow cytometry (reference value: 17%); type: functional; in short: as §5
[31] = test system: MCF7; assay: Induction of cell cycle arrest in human MCF7 cells assessed as accumulation of cells at G0/G1 phase at 0.1 uM after 48 hrs by flow cytometry (reference value: 51.7%); type: functional; in short: as §5
[32] = test system: MCF7; assay: Induction of cell cycle arrest in human MCF7 cells assessed as accumulation of cells at S phase at 0.1 uM after 48 hrs by flow cytometry (reference value: 31.3%); type: functional; in short: as §5
[33] = test system: MCF7; assay: Induction of cell cycle arrest in human MCF7 cells assessed as accumulation of cells at G2/M phase at 0.1 uM after 48 hrs by flow cytometry (reference value: 17%); type: functional; in short: as §5

Row | pIC50 [2] | pIC50 [3] | pIC50 [5] | pIC50 [6] | pIC50 [7] | pIC50 [8] | pIC50 [9] | Activity [10] | Activity [11] [nm] | Activity [12] | Activity [13] | Activity [18] | SMILES | pIC50 [1] | pIC50 [4] | further results
1 | – | – | – | – | – | – | – | – | – | – | – | – | Cc1c2oc3c(C)ccc(C(=O)N[C@@H]4C(=O)N[C@H](C(C)C)C(=O)N5CCC[C@H]5C(=O)N(C)CC(=O)N(C)[C@@H](C(C)C)C(=O)O[C@@H]4C)c3nc-2c(C(=O)N[C@@H]2C(=O)N[C@H](C(C)C)C(=O)N3CCC[C@H]3C(=O)N(C)CC(=O)N(C)[C@@H](C(C)C)C(=O)O[C@@H]2C)c(N)c1=O [DACTINOMYCIN] (I: T[dV]P[Sar][NMeV] / II: T[dV]P[Sar][NMeV]; ester I:1-I:C, II:1-II:C; linker I:N-II:N via Actinocin(1to9)) | 8.22 | – | –
2 | 7.70 | 7.70 | 8.52 | 8.15 | 8.30 | 8.10 | 8.70 | 443 | 395 | 447 | Active | 28 | NCCCC[C@H](NC(=O)c1ccc2nc3c4cccnc4c(=O)cc-3oc2c1)C(=O)O | 9.00 | 8.00 | Activity [14]: Active; inhibition [15]: 50%; inhibition [16]: 100%; Activity [17]: Active
3 | 8.52 | 8.30 | 8.40 | 8.52 | 8.30 | 8.30 | 8.70 | 443 | 340 | 448 | Active | 58% | N[C@@H](CCCCNC(=O)c1ccc2nc3c4cccnc4c(=O)cc-3oc2c1)C(=O)O | 8.22 | 8.22 | Activity [19]: Active; Activity [14]: Active; inhibition [20]: 50%; inhibition [21]: 100%; Activity [17]: Active; Activity [22]: inactive; Activity [23]: Active; Activity [24]: 50%; Activity [25]: 51.71%; Activity [26]: 30.5%; Activity [27]: 17.8%; Activity [28]: 48%; Activity [29]: 26%; Activity [30]: 26%; Activity [31]: 42.5%; Activity [32]: 8.73%; Activity [33]: 48.77%
4 | 6.80 | 6.80 | 6.70 | 7.00 | 7.00 | 7.10 | 6.68 | 445 | 280 | 447 | – | 19% | NCCCC[C@H](NC(=O)c1ccc2oc3cc(=O)c4cccnc4c-3nc2c1)C(=O)O | 7.30 | 6.70 | –
5 | 7.77 | 7.10 | 7.00 | 7.30 | 7.30 | 7.22 | 7.22 | 451 | 297 | 455 | – | 26% | NCCCC[C@H](NC(=O)c1ccc2nc3c4ncccc4c(=O)cc-3oc2c1)C(=O)O | 7.30 | 6.70 | –
6 | 7.40 | 7.10 | 7.70 | 7.22 | 7.30 | 7.30 | 7.40 | 436 | 310 | 440 | Active | 39% | N[C@@H](CCCCNC(=O)c1ccc2oc3cc(=O)c4ncccc4c-3nc2c1)C(=O)O | 7.70 | 7.05 | –
7 | 6.82 | 7.00 | 6.92 | 6.92 | 6.82 | 7.00 | 7.00 | 441 | 275 | 446 | – | 17% | N[C@@H](CCCCNC(=O)c1ccc2oc3cc(=O)c4cccnc4c-3nc2c1)C(=O)O | 7.52 | 6.82 | –
